Our source for the IC50 values is ChEMBL document CHEMBL1126663, “Purine 2'-deoxy-2'-fluororibosides as antiinfluenza virus agents” (J Med Chem, 1993).

Assay [1] can be described thus: Cytotoxicity in uninfected dog kidney (MDCK) cells. The format is cell-based. As to conditions: Canis lupus familiaris. The method, boiled down:
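Dividing MDCK cells seeded at 2 × 10^4 cells/well in 24-well plates; compound added to growth medium at various concentrations. Cell growth compared with untreated controls over 4 days incubation (3-4 cell doublings).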

The test system of assay [2] is Influenza A virus. In words: Antiviral activity against Influenza virus (A/Sweden/3/50/ (H1N1)) in dog kidney (MDCK) cells expressed. In kind it is functional, organism-based. The method, boiled down:
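Plaque reduction assay. Confluent MDCK monolayers were infected with 50-150 PFU in the presence of compound, then overlaid with nutrient agarose containing 0.1 µg/mL trypsin, 100 µg/mL DEAE-dextran and compound. After 3-4 days at 36 °C, cells were formalin-fixed and methyl violet-stained, and plaques were counted as % of the untreated infected control, in triplicate. IC50 came from mean-versus-log concentration curves.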

`COc1nc(N)nc2c1ncn2[C@@H]1O[C@H](CO)[C@@H](O)[C@H]1F`: the IC50 in assay [1] was more than 500 µM; in assay [2], 16 µM.

On to `CSc1ncnc2c1ncn2[C@@H]1O[C@H](CO)[C@@H](O)[C@H]1F`, for which the IC50 was more than 500 µM in assay [1] and more than 100 µM in assay [2].

For the molecule `OC[C@H]1O[C@@H](n2cnc3c(O)ncnc32)[C@H](F)[C@@H]1O`, the IC50 in assay [1] was more than 500 µM; in assay [2] it was more than 100 µM.

As for `Nc1nc(F)nc2c1ncn2[C@@H]1O[C@H](CO)[C@@H](O)[C@H]1F`, the figures for the IC50 in assay [1] and in assay [2] were 120 µM and more than 100 µM, respectively.

Turning to `CSc1nc(N)nc2c1ncn2[C@@H]1O[C@H](CO)[C@@H](O)[C@H]1F`, the results for the IC50 in assay [1] and in assay [2] were more than 500 µM and more than 100 µM, respectively.

For `CCOc1nc(N)nc2c1ncn2[C@@H]1O[C@H](CO)[C@@H](O)[C@H]1F`, the IC50 in assay [1] was more than 500 µM; in assay [2] it was 29 µM.

Take `Cc1nc(N)nc2c1ncn2[C@@H]1O[C@H](CO)[C@@H](O)[C@H]1F`: the IC50 in assay [1] was more than 500 µM; in assay [2], more than 100 µM.

Consider `CCOc1ncnc2c1ncn2[C@@H]1O[C@H](CO)[C@@H](O)[C@H]1F`, for which the IC50 in assay [1] was more than 500 µM; in assay [2] it was more than 100 µM.

In the case of `COc1nc(N)c2ncn([C@@H]3O[C@H](CO)[C@@H](O)[C@H]3F)c2n1`, the figures for the IC50 in assay [1] and in assay [2] were more than 500 µM and more than 100 µM, respectively.

Consider `Nc1nc(NC2CC2)c2ncn([C@@H]3O[C@H](CO)[C@@H](O)[C@H]3F)c2n1`, for which the IC50 in assay [1] is more than 500 µM; in assay [2], 72 µM.

Turning to `Nc1nc(I)c2ncn([C@@H]3O[C@H](CO)[C@@H](O)[C@H]3F)c2n1`, the IC50 in assay [1] was determined as 300 µM; in assay [2] it was 23 µM.

As for `Nc1nc(N)c2ncn([C@@H]3O[C@H](CO)[C@@H](O)[C@H]3F)c2n1`, the results for the IC50 in assay [1] and in assay [2] were more than 500 µM and 15 µM, respectively.

On to `Nc1nc(Cl)c2ncn([C@@H]3O[C@H](CO)[C@@H](O)[C@H]3F)c2n1`, for which the IC50 in assay [1] is more than 500 µM; in assay [2], 17 µM.

On to `Nc1ncc2ncn([C@@H]3O[C@H](CO)[C@@H](O)[C@H]3F)c2n1`, for which the IC50 in assay [1] was more than 500 µM; in assay [2], more than 100 µM.

On to `Cc1nc(N)c2ncn([C@@H]3O[C@H](CO)[C@@H](O)[C@H]3F)c2n1`, for which the IC50 in assay [1] was more than 500 µM; in assay [2], more than 100 µM.

For `OC[C@H]1O[C@@H](n2cnc3c(NC4CC4)ncnc32)[C@H](F)[C@@H]1O`, the IC50 in assay [1] was more than 500 µM; in assay [2], more than 100 µM.

As for `COc1ncnc2c1ncn2[C@@H]1O[C@H](CO)[C@@H](O)[C@H]1F`, the IC50 in assay [1] is more than 500 µM; in assay [2], more than 100 µM.

In the case of `CCCOc1nc(N)nc2c1ncn2[C@@H]1O[C@H](CO)[C@@H](O)[C@H]1F`, the IC50 in assay [1] is more than 500 µM; in assay [2], 36 µM.

`Nc1ncnc2c1ncn2[C@@H]1O[C@H](CO)[C@@H](O)[C@H]1F` [2'-BETA-FLUORO-2',3'-DEOXYADENOSINE]: the IC50 in assay [1] is 320 µM; in assay [2], 52 µM.

What is called IC50 is the concentration needed to halve the response being measured. The low end stands for greater potency in that assay, the high end for weaker potency in that assay.
